Measurements: ChEMBL document CHEMBL5543163, “Druglike, 18F-labeled PET Tracers Targeting Fibroblast Activation Protein” (J Med Chem, 2024)

Tests used:
Dipeptidyl peptidase 8 = Dipeptidyl peptidase 8 (Homo sapiens, UniProt Q6V1X1); experiment: Inhibition of DPP8 (unknown origin)
[1] = Stability in PBS assessed as compound remaining at 185 kBq measured upto 60 mins by radio-HPLC analysis; format: physicochemical; details: read-out: Stability
How it was run: (§1)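 Radiotracer was incubated at 37 °C for up to 60 min in PBS (0.01 M, pH 7.4) or in mouse plasma. Samples were deproteinized with an equal volume of cold ACN and centrifuged. The supernatant was analyzed by radio-HPLC with 30 s fractions γ-counted to give the intact fraction. Triplicates.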

[2] = Drug uptake in liver of female nude mouse harboring null mutation of CD1 antigen complex at 5.1 to 7.4 MBq, iv measured after 15 to 60 mins by gamma counter analysis; format: ADME, organism-based; details: in vivo, dose lower 5.1 MBq, time lower 15 min, dose upper 7.4 MBq, time upper 60 min
How it was run: (§2)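 Female CD1 nude mice, 6–8 weeks old (20–25 g), received the radiotracer through the lateral tail vein. At 15, 30 and 60 min p.i. (n = 3 per time point) blood was drawn by cardiac puncture and the animals were euthanized. Organs were excised, weighed and γ-counted. Uptake is expressed as %ID/g.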

[3] = Stability in CD1 mouse plasma assessed as compound remaining at 185 kBq measured upto 60 mins by radio-HPLC analysis; format: ADME, cell-free; details: read-out: Stability; how it was run: as §1
[4] = Drug uptake in tumor of female nude mouse harboring null mutation of CD1 antigen complex xenografted with FAP-negative human HT-29 cells at 5 to 7.4 MBq, iv measured after 60 mins by autoradiography; format: ADME, organism-based, Neoplasm; details: in vivo, 1 h, dose 5-7.4 MBq
How it was run: (§3)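 Right after imaging and γ-counting, tumors from HT29 or U-87MG xenografts were snap-frozen and embedded in OCT. Sections of 100 µm were exposed overnight to phosphor screens. Non-blocked tumors were compared with tumors from mice pre-injected with the FAP inhibitor.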

[5] = Drug uptake in urinary bladder of female nude mouse harboring null mutation of CD1 antigen complex assessed as increase in renal excretion at 5.1 to 7.4 MBq, iv measured after 15 to 60 mins by gamma counter analysis; format: ADME, organism-based; details: in vivo, dose lower 5.1 MBq, time lower 15 min, dose upper 7.4 MBq, time upper 60 min; how it was run: as §2
[6] = Ratio of drug level in tumor to blood of female nude mouse harboring null mutation of CD1 antigen complex xenografted with human U-87 MG cells at 5 to 7.4 MBq, iv measured at 60 mins postinjection by gamma counter analysis; format: ADME, organism-based; details: tumour, 1 h, dose 5-7.4 MBq
How it was run: (§4)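 Subcutaneous U-87MG xenografts (5×10^6 cells in DPBS, hind flank) were grown in female CD1 nude mice to about 200 mm3. After tail-vein radiotracer injection and a 60 min dynamic PET scan, tissues were harvested at 60 min p.i. and γ-counted (%ID/g). Tumor-to-tissue ratios are means ± SD of individual ratios, n=4 per tracer.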

[7] = Drug uptake in tumor of female nude mouse harboring null mutation of CD1 antigen complex xenografted with human U-87 MG cells at 5 to 7.4 MBq, iv pretreated with (S)-N-(2-(2-cyano-4,4-difluoropyrrolidin-1-yl)-2-oxoethyl)quinoline-4-carboxamide for 30 mins followed by radioligand addition and measured measured after 60 mins by PET/CT analysis; format: ADME, organism-based, Neoplasm; details: in vivo, 1 h, dose 5-7.4 MBq
How it was run: (§5)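 U-87MG xenografts (5×10^6 cells, subcutaneous flank) were grown in female CD1 nude mice to about 200 mm3. Dynamic whole-body PET over 60 min p.i. was followed by CT. Images were reconstructed with OSEM 3D and expressed as %ID/mL to give time-activity curves. For blocking, the FAP inhibitor (5 mg/kg) was given via the tail vein 30 min before the tracer; n=4.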

[8] = Drug uptake in tumor of female nude mouse harboring null mutation of CD1 antigen complex xenografted with FAP-negative human HT-29 cells at 5 to 7.4 MBq, iv measured at 60 mins by PET/CT analysis; format: ADME, organism-based, Neoplasm; details: in vivo, 1 h, dose 5-7.4 MBq
How it was run: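 HT29 xenografts (10×10^6 cells, subcutaneous hind flank) were grown in female CD1 nude mice to about 200 mm3. After tail-vein injection of the tracer, dynamic PET over 60 min was followed by CT. Images were reconstructed with OSEM 3D and tumor uptake was expressed as %ID/mL from time-activity curves, n=4.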

[9] = Drug uptake in intestine of female nude mouse harboring null mutation of CD1 antigen complex at 5.1 to 7.4 MBq, iv measured after 15 to 60 mins by gamma counter analysis; format: ADME, organism-based; details: in vivo, dose lower 5.1 MBq, time lower 15 min, dose upper 7.4 MBq, time upper 60 min; how it was run: as §2
[10] = Drug uptake in tumor of female nude mouse harboring null mutation of CD1 antigen complex xenografted with human U-87 MG cells at 5 to 7.4 MBq, iv measured after 60 mins by autoradiography; format: ADME, organism-based, Neoplasm; details: in vivo, 1 h, dose 5-7.4 MBq; how it was run: as §3
[11] = Drug uptake in skull of female nude mouse harboring null mutation of CD1 antigen complex xenografted with human U-87 MG cells at 5 to 7.4 MBq, iv measured after 60 mins by gamma counter analysis; format: ADME, organism-based; details: in vivo, 1 h, dose 5-7.4 MBq
[12] = Drug uptake in tumor of female nude mouse harboring null mutation of CD1 antigen complex xenografted with human HT-29 cells with decreased FAP positive tumor area at 5 to 7.4 MBq, iv measured after 60 mins by immunohistochemistry analysis; format: ADME, organism-based, Neoplasm; details: in vivo, 1 h, dose 5-7.4 MBq
[13] = Drug uptake in bone structures of female nude mouse harboring null mutation of CD1 antigen complex xenografted with human U-87 MG cells at 5 to 7.4 MBq, iv measured after 60 mins by gamma counter analysis; format: ADME, organism-based, Bone element; details: in vivo, 1 h, dose 5-7.4 MBq
[14] = Ratio of drug level in tumor to liver of female nude mouse harboring null mutation of CD1 antigen complex xenografted with human U-87 MG cells at 5 to 7.4 MBq, iv measured at 60 mins postinjection by gamma counter analysis; format: ADME, organism-based; details: in vivo, 1 h, dose 5-7.4 MBq; how it was run: as §4
[15] = Stability in CD1 mouse plasma assessed as drug degradation at 185 kBq measured upto 60 mins by radio-HPLC analysis; format: ADME, cell-free; details: 1 h; how it was run: as §1
[16] = Drug uptake in kidney of female nude mouse harboring null mutation of CD1 antigen complex assessed as increase in renal excretion at 5.1 to 7.4 MBq, iv measured after 15 to 60 mins by gamma counter analysis; format: ADME, organism-based; details: in vivo, dose lower 5.1 MBq, time lower 15 min, dose upper 7.4 MBq, time upper 60 min; how it was run: as §2
[17] = Stability in PBS assessed as drug degradation at 185 kBq measured upto 60 mins by radio-HPLC analysis; format: physicochemical; details: buffer, 1 h; how it was run: as §1
[18] = Drug uptake in tumor of female nude mouse harboring null mutation of CD1 antigen complex xenografted with human U-87 MG cells with increased FAP positive tumor area at 5 to 7.4 MBq, iv measured after 60 mins by immunohistochemistry analysis; format: ADME, organism-based, Neoplasm; details: in vivo, 1 h, dose 5-7.4 MBq
[19] = Octanol/water partition coefficient, logD of compound at 74 kBq incubated for 2 mins by gamma counter method; format: physicochemical
How it was run: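 Octanol and PBS phases were mixed and vortexed for 2 min, then centrifuged at 3,000 rpm for 10 min. Aliquots of 0.5 mL from each phase were γ-counted and corrected for mass and density. LogD was taken as log10 of the octanol/PBS radioactivity ratio.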

[20] = Ratio of drug level in tumor to muscle of female nude mouse harboring null mutation of CD1 antigen complex xenografted with human U-87 MG cells at 5 to 7.4 MBq, iv measured at 60 mins postinjection by gamma counter analysis; format: ADME, organism-based; details: in vivo, 1 h, dose 5-7.4 MBq; how it was run: as §4
[21] = Drug uptake in tumor of female nude mouse harboring null mutation of CD1 antigen complex xenografted with human U-87 MG cells at 5 to 7.4 MBq, iv measured at 60 mins by PET/CT analysis; format: ADME, organism-based, Neoplasm; details: in vivo, 1 h, dose 5-7.4 MBq; how it was run: as §5
[22] = Ratio of drug level in tumor to small intestine of female nude mouse harboring null mutation of CD1 antigen complex xenografted with human U-87 MG cells at 5 to 7.4 MBq, iv measured at 60 mins postinjection by gamma counter analysis; format: ADME, organism-based; details: in vivo, 1 h, dose 5-7.4 MBq; how it was run: as §4
[23] = Stability in female nude mouse harboring null mutation of CD1 antigen complex assessed as drug degradation at 5.1 to 7.4 MBq, iv measured at 60 mins by radio-HPLC analysis; format: ADME, organism-based; details: 1 h, dose 5.1-7.4 MBq
How it was run: (§6)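 Female CD1 nude mice received 5.1–7.4 MBq i.v. EDTA blood collected at 15, 30 and 60 min p.i. (n=3 per time point) was centrifuged to plasma, deproteinized with cold ACN and centrifuged. The supernatant was analyzed by radio-HPLC with 30 s fractions γ-counted to give the percent intact tracer.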

[24] = Drug uptake in large intestine of female nude mouse harboring null mutation of CD1 antigen complex assessed as increase in renal excretion at 5.1 to 7.4 MBq, iv measured at 60 mins by gamma counter analysis; format: ADME, organism-based; details: in vivo, 1 h, dose 5.1-7.4 MBq; how it was run: as §2
[25] = Drug uptake in tibia of female nude mouse harboring null mutation of CD1 antigen complex xenografted with human U-87 MG cells at 5 to 7.4 MBq, iv measured after 60 mins by gamma counter analysis; format: ADME, organism-based; details: in vivo, 1 h, dose 5-7.4 MBq
[26] = Stability in female nude mouse harboring null mutation of CD1 antigen complex assessed as compound remaining at 5.1 to 7.4 MBq, iv measured at 60 mins by radio-HPLC analysis; format: ADME, organism-based; details: in vivo, dose 5.1-7.4 MBq, read-out: Stability; how it was run: as §6
[27] = Drug uptake in blood of female nude mouse harboring null mutation of CD1 antigen complex at 5.1 to 7.4 MBq, iv measured after 15 to 60 mins by gamma counter analysis; format: ADME, organism-based; details: in vivo, dose lower 5.1 MBq, time lower 15 min, dose upper 7.4 MBq, time upper 60 min; how it was run: as §2

Sequence of Dipeptidyl peptidase 8 (Q6V1X1 whole entry): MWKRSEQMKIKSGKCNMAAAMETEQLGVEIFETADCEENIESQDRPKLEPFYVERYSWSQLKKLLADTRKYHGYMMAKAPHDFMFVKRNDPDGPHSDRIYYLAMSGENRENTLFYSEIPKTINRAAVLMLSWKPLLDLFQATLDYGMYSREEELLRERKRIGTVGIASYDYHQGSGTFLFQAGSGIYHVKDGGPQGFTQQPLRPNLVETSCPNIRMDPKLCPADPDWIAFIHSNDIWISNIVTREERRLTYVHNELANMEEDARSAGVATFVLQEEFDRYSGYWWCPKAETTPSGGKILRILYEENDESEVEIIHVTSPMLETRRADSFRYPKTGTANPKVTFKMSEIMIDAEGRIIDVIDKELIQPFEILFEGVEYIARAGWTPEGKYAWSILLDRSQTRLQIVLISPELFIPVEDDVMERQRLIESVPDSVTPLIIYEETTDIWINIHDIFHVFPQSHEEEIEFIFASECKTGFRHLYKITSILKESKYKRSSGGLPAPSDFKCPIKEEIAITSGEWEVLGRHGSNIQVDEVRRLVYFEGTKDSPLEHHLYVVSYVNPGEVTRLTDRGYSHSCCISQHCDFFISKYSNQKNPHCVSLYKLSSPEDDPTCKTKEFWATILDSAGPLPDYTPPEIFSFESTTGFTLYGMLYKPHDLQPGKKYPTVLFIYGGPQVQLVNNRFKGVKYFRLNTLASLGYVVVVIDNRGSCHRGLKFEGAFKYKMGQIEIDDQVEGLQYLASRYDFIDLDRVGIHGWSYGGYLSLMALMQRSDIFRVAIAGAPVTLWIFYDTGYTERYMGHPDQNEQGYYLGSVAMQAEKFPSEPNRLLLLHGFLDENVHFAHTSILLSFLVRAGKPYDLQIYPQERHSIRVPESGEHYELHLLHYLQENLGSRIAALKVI

Row | SMILES | remaining at 1 h, 185 kBq [1] [%] | Drug uptake [2] | remaining at 1 h, 185 kBq [3] [%] | Drug uptake [4] | Drug uptake [5] | Ratio [6] | Drug uptake [7] | Drug uptake [9] | Drug uptake [11] | Drug uptake [12] | Drug uptake [13] | Ratio [14] | Stability [15] | Drug uptake [16] | Stability [17] | Drug uptake [18] | logD at 2 min [19] | Ratio [20] | Drug uptake [21] [%ID/ml] | Ratio [22] | other results
1 | N#C[C@@H]1CC(F)(F)CN1C(=O)CNC(=O)c1ccnc2ccccc12 | – | – | – | – | – | – | – | – | – | – | – | – | – | – | – | – | – | – | – | – | IC50 (Dipeptidyl peptidase 8): 4.7 µM
2 | COC(C[18F])COc1ccc2nccc(C(=O)NCC(=O)N3CC(F)(F)C[C@H]3C#N)c2c1 (stereo not given in full) | > 70 | Active | > 70 | Active | Active | 5.01 | Not Active | Active | Active | Not Active | Active | 1.64 | Stable | Active | Stable | Active | 0.77 | 6.48 | < 3 | 0.22 | Drug uptake [8]: 1.86 %ID/ml; Drug uptake [10]: Active; Stability [23]: Unstable
3 | [2H]C([2H])([18F])[N+](C)(C)CCCOc1ccc2nccc(C(=O)NCC(=O)N3CC(F)(F)C[C@H]3C#N)c2c1 | > 70 | Active | > 70 | Active | Active | 6.35 | Not Active | Active | Active | Not Active | Active | 4.77 | Stable | Active | Stable | Active | -1.77 | 6.54 | 10.16 | 2.43 | Drug uptake [24]: 0.38 % ID/g; Drug uptake [10]: Active; Drug uptake [25]: 4.33 % ID/g; remaining at 1 h [26]: 56.5%; Drug uptake [27]: 0.24 % ID/g
4 | N#C[C@@H]1CC(F)(F)CN1C(=O)CNC(=O)c1ccnc2ccc(OCC(O)C(O)C[18F])cc12 (stereo not given in full) | > 70 | Active | > 70 | – | Active | 6.56 | Not Active | Active | Active | Not Active | Active | 1.67 | Stable | Active | Stable | Active | -0.27 | 5.26 | < 3 | 0.12 | Drug uptake [27]: 0.13 % ID/g; Stability [23]: Unstable
